The target of one experiment is T1, Adenosine receptor A2b (Homo sapiens, UniProt P29275).
T1 sequence (P29275 whole entry): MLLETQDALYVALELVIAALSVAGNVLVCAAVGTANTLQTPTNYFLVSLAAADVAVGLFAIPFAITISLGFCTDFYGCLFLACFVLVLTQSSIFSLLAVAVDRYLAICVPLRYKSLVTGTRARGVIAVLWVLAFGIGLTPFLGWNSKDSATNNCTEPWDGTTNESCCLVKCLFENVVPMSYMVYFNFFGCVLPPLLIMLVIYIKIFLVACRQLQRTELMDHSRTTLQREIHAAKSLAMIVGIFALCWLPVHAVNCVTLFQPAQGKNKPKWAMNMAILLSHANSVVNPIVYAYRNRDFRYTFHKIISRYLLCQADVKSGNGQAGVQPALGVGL
Briefly: Displacement of [3H]DPCPX from human adenosine A2B receptor expressed in HEK293 cell membranes after 30 mins. Background: Displacement assays read how much labelled ligand stays bound in the presence of the test substance.

For experiment [1], the target named is T2, Adenosine receptor A1 (Homo sapiens) (UniProt P30542).
T2 sequence (whole entry): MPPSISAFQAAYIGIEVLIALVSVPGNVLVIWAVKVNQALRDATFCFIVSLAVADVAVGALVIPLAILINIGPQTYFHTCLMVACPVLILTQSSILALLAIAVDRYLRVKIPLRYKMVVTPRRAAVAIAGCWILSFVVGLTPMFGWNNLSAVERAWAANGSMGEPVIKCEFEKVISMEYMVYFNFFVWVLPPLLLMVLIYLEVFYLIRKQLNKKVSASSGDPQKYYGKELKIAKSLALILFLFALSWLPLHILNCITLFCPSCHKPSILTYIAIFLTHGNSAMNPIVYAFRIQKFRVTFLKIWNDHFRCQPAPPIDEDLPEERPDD
Kind of experiment: Displacement of [3H]DPCPX from human adenosine A1 receptor expressed in CHO cell membranes at 1 uM after 60 mins. A digest of the protocol: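 Membranes from CHO cells expressing human A1 receptor, labelled with 2 nM [3H]DPCPX. Nonspecific binding defined with 10 μM R-PIA. Incubated 25 °C, 60 min. Percent inhibition of specific binding at 1 μM, average of n = 2.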

The target of experiment [2] is T3, Adenosine receptor A3 (Homo sapiens) (UniProt P0DMS8).
T3 sequence (whole entry): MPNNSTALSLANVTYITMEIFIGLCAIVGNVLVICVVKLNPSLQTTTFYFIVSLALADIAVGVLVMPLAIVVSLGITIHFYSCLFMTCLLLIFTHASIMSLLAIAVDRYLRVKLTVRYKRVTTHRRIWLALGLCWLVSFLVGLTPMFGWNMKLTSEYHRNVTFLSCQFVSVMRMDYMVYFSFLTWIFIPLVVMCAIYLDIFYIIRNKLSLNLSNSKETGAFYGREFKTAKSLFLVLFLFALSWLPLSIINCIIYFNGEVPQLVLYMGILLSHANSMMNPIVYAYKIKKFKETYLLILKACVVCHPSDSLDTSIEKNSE
Briefly: Displacement of [3H]NECA from human adenosine A3 receptor expressed in human Hela cell membranes at 1 uM after 180 mins. In outline: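 Membranes from HeLa cells expressing human A3 receptor, labelled with 30 nM [3H]NECA. Nonspecific binding defined with 100 μM R-PIA. Incubated 25 °C, 180 min. Percent inhibition of specific binding at 1 μM, average of n = 2.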

Experiment [3] deals with Adenosine receptor A2a (Homo sapiens) (UniProt P29274). Briefly: Displacement of [3H]4-(2-[7-amino-2-(2-furyl)[1,2,4]triazolo[2,3-a][1,3,5]triazin-5-ylamino]ethyl)phenol from human adenosine A2A receptor expressed in human Hela cell membranes at 1 uM after 30 mins. A digest of the protocol: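 Membranes from HeLa cells expressing human A2A receptor, labelled with 3 nM radioligand. Nonspecific binding defined with 50 μM NECA. Incubated 25 °C, 30 min. Percent inhibition of specific binding at 1 μM, average of n = 2.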
Chain of Adenosine receptor A2a (Homo sapiens) (P29274 whole entry): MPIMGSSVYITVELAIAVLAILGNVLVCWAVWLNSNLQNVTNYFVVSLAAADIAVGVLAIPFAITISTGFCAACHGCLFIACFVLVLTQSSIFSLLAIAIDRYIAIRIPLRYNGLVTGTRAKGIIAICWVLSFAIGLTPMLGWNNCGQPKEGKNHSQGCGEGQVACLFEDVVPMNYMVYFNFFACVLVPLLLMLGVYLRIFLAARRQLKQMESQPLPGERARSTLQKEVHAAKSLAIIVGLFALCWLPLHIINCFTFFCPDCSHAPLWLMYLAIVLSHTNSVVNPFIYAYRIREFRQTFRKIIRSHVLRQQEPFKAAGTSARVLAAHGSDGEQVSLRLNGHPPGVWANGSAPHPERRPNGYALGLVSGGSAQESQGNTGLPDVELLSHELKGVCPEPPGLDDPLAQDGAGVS

Experiment [4] has as its target T4, Adenosine receptor A2b (Homo sapiens) (UniProt P29275).
T4 sequence (whole entry): T1 sequence (P29275 whole entry)
Kind of experiment: Displacement of [3H]DPCPX from human adenosine A2B receptor expressed in HEK293 cell membranes at 1 uM after 30 mins. In outline:
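HEK-293 membranes expressing human A2B receptor, labelled with 35 nM [3H]DPCPX. Nonspecific binding with 400 μM NECA. 25 °C, 30 min. Percent inhibition of specific binding at 1 μM, average of n = 2.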

For experiment [5], the target named is T4, Adenosine receptor A2b (Homo sapiens). Briefly: Antagonist activity at human adenosine A2B receptor expressed in HEK293 cell […] assessed as inhibition of NECA-stimulated cAMP accumulation preincubated for 15 mins followed by NECA stimulation for 15 mins by enzyme immunoassay. It is filed as functional, cell-based. In outline:
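Whole HEK-293 cells transfected with human A2B receptor, grown at 37 °C, 5% CO2 in EMEM F-12 with 10% FCS and 1% L-glutamine. Washed, then preincubated 15 min at 37 °C in EMEM-F12/25 mM HEPES pH 7.4 with 30 μM rolipram plus test compound. Stimulated with 10 μM NECA for 15 min. Lysed, intracellular cAMP read by enzyme immunoassay at 450 nm. KB derived from IC50 by the Leff and Dougall method. n = 3, each in duplicate.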
(In general: Cyclic AMP is a second messenger, typically raised through Gs and lowered through Gi signalling.)

Molecules are shown by their SMILES. pKi: −log10 of the molar value.

In the case of `CC1=C(C(=O)OC(C)C)[C@@H](c2ccco2)N/C(=N/C#N)N1`, at Adenosine receptor A2b, the pKi (commonly the Ki on a negative log10 scale, so that one unit is a factor of ten) was 7.82. The inhibition – broadly, how much of the control response was suppressed – in experiment [1] was found to be 2%; in experiment [2], 4%; in experiment [3], 4%.

Consider `CC1=C(C(=O)OC(C)C)C(C2CCCC2)NC(=O)N1` (stereo unspecified), for which the inhibition came out at 1% in experiment [1], 3% in experiment [4], 7% in experiment [2] and 1% in experiment [3].

Turning to `CC1=C(C(=O)OC(C)C)C(c2ccccc2)NC(=O)N1` (stereo unspecified), the inhibition in experiment [1] turned out to be 2%; in experiment [4], 2%; in experiment [2] it was 2%; in experiment [3] it was 1%.

Consider `CC1=C(C(=O)OC(C)C)C(c2ccco2)NC(=O)N1` (stereo unspecified), for which the inhibition in experiment [1] turned out to be 20%; in experiment [2], 1%; in experiment [3], 30%.

For `CC1=C(C(=O)OC(C)C)C(c2ccsc2)NC(=O)N1` (stereo unspecified), the inhibition in experiment [2] worked out at 1%.

In the case of `CC1=C(C(=O)OC(C)C)[C@H](c2ccco2)N/C(=N/C#N)N1`, the inhibition in experiment [1] was 18%; in experiment [4] it was 23%; in experiment [2], 1%; in experiment [3], 10%.

Consider `CCOC(=O)C1=C(C)NC(=O)NC1C1CCCC1` (stereo unspecified), for which the inhibition was found to be 3% in experiment [1], 2% in experiment [4], 18% in experiment [2] and 1% in experiment [3].

Regarding `CCOC(=O)C1=C(C)NC(=O)NC1c1ccccc1` (stereo unspecified), the inhibition in experiment [1] worked out at 1%; in experiment [4], 2%; in experiment [2], 2%; in experiment [3], 10%.

For the compound `CCOC(=O)C1=C(C)NC(=O)NC1c1ccco1` (stereo unspecified), the values for the inhibition in experiment [1] and in experiment [3] were 18% and 41%, respectively.

Turning to `CCOC(=O)C1=C(C)NC(=O)NC1c1cccs1` (stereo unspecified), the inhibition in experiment [1] came to 1%; in experiment [4], 44%; in experiment [2], 1%.

For the compound `CCOC(=O)C1=C(C)NC(=O)NC1c1ccoc1` (stereo unspecified), the inhibition in experiment [3] worked out at 39%.

On to `CCOC(=O)C1=C(C)NC(=O)NC1c1ccsc1` (stereo unspecified), for which the inhibition in experiment [1] was determined as 22%; in experiment [2], 24%; in experiment [3], 39%.

At Adenosine receptor A2b, `CC1=C(C(=O)OC(C)C)C(c2ccco2)N/C(=N/C#N)N1` (racemic) had a pKi of 7.61. For the same compound, the inhibition in experiment [1] worked out at 21%; in experiment [2], 4%; in experiment [3], 19%. Besides, in experiment [5], the Kb (commonly the equilibrium dissociation constant of an antagonist, usually derived from a functional assay) stood at 116 nM.

On to `CCOC(=O)C1=C(C)N/C(=N\C#N)NC1c1ccoc1` (racemic), for which the pKi at Adenosine receptor A2b is 6.99. The values for the inhibition in experiment [1], in experiment [2] and in experiment [3] were 28%, 14% and 31%, respectively.

On to `CCOC(=O)C1=C(C)N/C(=N\C#N)NC1c1cccs1` (racemic), for which the pKi at Adenosine receptor A2b is 7.29. The inhibition in experiment [1] was found to be 26%; in experiment [2] it was 3%; in experiment [3], 33%.

In turn, `CCOC(=O)C1=C(C)N/C(=N\C#N)NC1c1ccsc1` (racemic) had a pKi at Adenosine receptor A2b of 6.34. For the same compound, the inhibition was determined as 29% in experiment [1], 23% in experiment [2] and 30% in experiment [3].

The compound `CCOC(=O)C1=C(C)N/C(=N\C#N)NC1c1ccco1` (racemic) showed a pKi on Adenosine receptor A2b of 6.05. For the same compound, the inhibition in experiment [1] amounted to 27%; in experiment [2], 20%; in experiment [3], 20%.

As for `CC1=C(C(=O)OC(C)C)C(c2cccs2)N/C(=N/C#N)N1` (racemic), the pKi on Adenosine receptor A2b is 6.46. The inhibition in experiment [1] turned out to be 31%; in experiment [2], 27%; in experiment [3], 16%.

Take `CC1=C(C(=O)OC(C)C)C(c2ccoc2)N/C(=N/C#N)N1` (racemic): the pKi on Adenosine receptor A2b is 7.23. Also, the inhibition in experiment [1] worked out at 34%; in experiment [2], 41%; in experiment [3], 25%.

`CC1=C(C(=O)OC(C)C)C(c2ccsc2)N/C(=N/C#N)N1` (racemic) showed a pKi on Adenosine receptor A2b of 6.19. Moreover, the figures for the inhibition in experiment [1], in experiment [2] and in experiment [3] were 11%, 13% and 18%, respectively.

`CC1=C(C(=O)OC(C)C)C(C2CCCC2)N/C(=N/C#N)N1` (racemic): the inhibition in experiment [1] turned out to be 3%; in experiment [4], 11%; in experiment [2] it was 3%; in experiment [3], 5%.

For the compound `CC1=C(C(=O)OC(C)C)C(c2ccccc2)N/C(=N/C#N)N1` (racemic), the inhibition in experiment [1] turned out to be 20%; in experiment [4], 32%; in experiment [2], 6%; in experiment [3], 12%.

Consider `CCOC(=O)C1=C(C)N/C(=N\C#N)NC1C1CCCC1` (racemic), for which the inhibition in experiment [1] came out at 11%; in experiment [4], 19%; in experiment [2], 4%; in experiment [3], 10%.

For `CCOC(=O)C1=C(C)N/C(=N\C#N)NC1c1ccccc1` (racemic), the inhibition in experiment [1] is 18%; in experiment [4], 25%; in experiment [2], 13%; in experiment [3], 13%.

The values are drawn from ChEMBL document CHEMBL4049429, “Enantiospecific Recognition at the A2B Adenosine Receptor by Alkyl 2-Cyanoimino-4-substituted-6-methyl-1,2,3,4-tetrahydropyrimidine-5-carboxylates” (J Med Chem, 2017).
